# Source: ChEMBL document CHEMBL1156022, “Discovery of N-{N-[(3-cyanobenzene) sulfonyl]-4(R)-(3,3-difluoropiperidin-1-yl)-(l)-prolyl}-4-[(3',5'-dichloro-isonicotinoyl) amino]-(l)-phenylalanine (MK-0617), a highly potent and orally active VLA-4 antagonist” (Bioorg Med Chem Lett, 2009)
# Assays:
# Integrin alpha-4/beta-1 [1] = target: T1, Integrin alpha-4/beta-1 (Homo sapiens, UniProt P05556+P13612); test: Displacement of [35S]-labeled ligand from VLA4 in human Jurkat cells washed with buffer containing non activating Ca2+ and Mg2+ by competitive binding assay; assay type: cell-based
# T1 sequence (P05556 whole entry): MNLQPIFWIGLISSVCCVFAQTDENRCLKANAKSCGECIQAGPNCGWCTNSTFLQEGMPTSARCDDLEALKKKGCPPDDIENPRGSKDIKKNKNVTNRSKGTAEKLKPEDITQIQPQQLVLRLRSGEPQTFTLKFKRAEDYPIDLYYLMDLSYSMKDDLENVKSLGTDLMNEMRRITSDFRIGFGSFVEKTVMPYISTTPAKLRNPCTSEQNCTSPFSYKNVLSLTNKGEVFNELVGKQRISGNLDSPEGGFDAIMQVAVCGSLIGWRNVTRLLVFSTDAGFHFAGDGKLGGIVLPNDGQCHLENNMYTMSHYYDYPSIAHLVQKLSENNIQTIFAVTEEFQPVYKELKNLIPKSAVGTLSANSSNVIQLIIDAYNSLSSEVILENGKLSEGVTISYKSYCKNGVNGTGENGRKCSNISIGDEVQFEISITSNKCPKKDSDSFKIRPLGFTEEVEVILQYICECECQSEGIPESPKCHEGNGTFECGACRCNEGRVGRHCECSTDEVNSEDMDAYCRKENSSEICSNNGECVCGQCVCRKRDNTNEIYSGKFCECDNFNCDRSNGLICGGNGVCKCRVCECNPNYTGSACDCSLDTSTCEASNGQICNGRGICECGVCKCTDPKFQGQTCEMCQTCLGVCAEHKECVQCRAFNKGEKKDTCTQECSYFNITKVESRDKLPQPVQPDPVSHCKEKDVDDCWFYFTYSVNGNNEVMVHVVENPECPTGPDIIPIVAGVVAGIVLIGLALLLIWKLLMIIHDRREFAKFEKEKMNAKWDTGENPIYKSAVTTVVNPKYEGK
# T1 sequence (P13612 whole entry): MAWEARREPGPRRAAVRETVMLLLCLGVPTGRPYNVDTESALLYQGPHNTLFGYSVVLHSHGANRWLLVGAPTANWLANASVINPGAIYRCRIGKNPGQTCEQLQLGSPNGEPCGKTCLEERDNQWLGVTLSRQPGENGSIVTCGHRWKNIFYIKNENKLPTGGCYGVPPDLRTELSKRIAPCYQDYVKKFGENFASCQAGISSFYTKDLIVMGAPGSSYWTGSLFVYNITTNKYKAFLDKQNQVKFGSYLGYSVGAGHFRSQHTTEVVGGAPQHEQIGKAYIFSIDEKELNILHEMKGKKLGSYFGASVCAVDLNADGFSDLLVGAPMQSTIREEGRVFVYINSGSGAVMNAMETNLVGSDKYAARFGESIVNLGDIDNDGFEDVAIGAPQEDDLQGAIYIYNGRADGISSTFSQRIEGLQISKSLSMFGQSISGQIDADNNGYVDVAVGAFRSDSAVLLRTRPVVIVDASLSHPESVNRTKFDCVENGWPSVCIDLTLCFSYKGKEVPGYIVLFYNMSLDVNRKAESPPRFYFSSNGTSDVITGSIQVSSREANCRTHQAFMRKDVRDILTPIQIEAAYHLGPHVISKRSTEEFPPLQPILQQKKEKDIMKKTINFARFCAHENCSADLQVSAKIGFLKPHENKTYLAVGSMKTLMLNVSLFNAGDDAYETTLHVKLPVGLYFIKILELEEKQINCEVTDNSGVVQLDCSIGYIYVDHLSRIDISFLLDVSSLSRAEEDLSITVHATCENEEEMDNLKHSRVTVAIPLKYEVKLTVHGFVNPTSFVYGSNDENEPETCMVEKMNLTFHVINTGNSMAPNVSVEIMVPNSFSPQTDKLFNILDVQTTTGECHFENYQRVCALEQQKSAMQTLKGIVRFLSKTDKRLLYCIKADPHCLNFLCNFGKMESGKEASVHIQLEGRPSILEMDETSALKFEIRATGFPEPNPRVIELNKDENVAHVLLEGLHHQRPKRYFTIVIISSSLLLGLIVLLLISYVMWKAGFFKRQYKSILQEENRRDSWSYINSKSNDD
# In short: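 Competition binding in Jurkat cells with a ³⁵S-labeled ligand, VLA-4 held non-activated in Ca²⁺/Mg²⁺ buffer; IC₅₀ reported; data are means of three independent runs or n = 1.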
# Rattus norvegicus [2] = test: Receptor occupancy of VLA4 in rat at 1.5 mg/kg after 24 hrs; assay type: functional
# In short: (§1)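 Ethyl ester prodrug given orally to rats at 1.5 mpk; VLA-4 receptor occupancy measured at 12 h and 24 h post-dose.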
# Rattus norvegicus [3] = test: Receptor occupancy of VLA4 in rat at 1.5 mg/kg after 12 hrs; assay type: functional; in short: as §1
# [4] = test system: Integrin alpha-4/beta-1 (Rattus norvegicus); test: Receptor occupancy of VLA4 in rat whole blood washed with buffer containing non activating Ca2+ and Mg2+ at 37 degC after 24 hrs
# Rattus norvegicus [5] = test: AUC in rat at 5 mg/kg, po; assay type: ADME, organism-based, Plasma; set-up: dose 5 mg/kg, route oral; settings: in vivo
# [6] = Plasma clearance in rat at 5 mg/kg, po; assay type: ADME, organism-based; set-up: dose 5 mg/kg, route oral
# Rattus norvegicus [7] = test: Receptor occupancy of VLA4 in rat at 5 mg/kg, po after 12 hrs; assay type: functional
# In short: (§2)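 Parent acid given orally to rats at 5 mpk; VLA-4 receptor occupancy assayed at 12 h and 24 h after dosing.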
# [8] = Bioavailability in rat at 5 mg/kg, po; assay type: ADME, organism-based; settings: in vivo
# Integrin alpha-4/beta-1 [9] = target: T1, Integrin alpha-4/beta-1; test: Displacement of [35S]-labeled ligand from VLA4 in human Jurkat cells washed with buffer containing activating Mn2+ by competitive binding assay; assay type: cell-based
# [10] = Cmax in rat at 5 mg/kg, po; assay type: ADME, organism-based; set-up: dose 5 mg/kg, route oral; settings: in vivo
# [11] = test system: Integrin alpha-4/beta-1 (Rattus norvegicus); test: Receptor occupancy of VLA4 in rat whole blood washed with buffer containing non activating Ca2+ and Mg2+ at 37 degC after 12 hrs
# Rattus norvegicus [12] = test: Receptor occupancy of VLA4 in rat at 5 mg/kg, po after 24 hrs; assay type: functional; in short: as §2
# Integrin alpha-4/beta-1 [13] = target: T1, Integrin alpha-4/beta-1; test: Receptor occupancy of VLA4 in whole blood washed with buffer containing activating Mn2+ at 37 degC after 3 hrs; assay type: tissue-based
# Integrin alpha-4/beta-1 [14] = target: T1, Integrin alpha-4/beta-1; test: Inhibition of VLA4 in human whole blood
# In short: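 Competitive binding run in human whole blood; IC₅₀ read-out.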
smiles,measurement,setting,value
N#Cc1cccc(S(=O)(=O)N2C[C@H](N3CCC(F)CC3)C[C@H]2C(=O)N[C@@H](Cc2ccc(NC(=O)c3c(Cl)cncc3Cl)cc2)C(=O)O)c1,IC50,Integrin alpha-4/beta-1 [1],0.35 nM
CCOC(=O)[C@H](Cc1ccc(NC(=O)c2c(Cl)cncc2Cl)cc1)NC(=O)[C@@H]1C[C@@H](NC2CCC2)CN1S(=O)(=O)c1cccc(C#N)c1,Activity,Rattus norvegicus [2],25%
N#Cc1cccc(S(=O)(=O)N2C[C@H](N3CC(F)C3)C[C@H]2C(=O)N[C@@H](Cc2ccc(NC(=O)c3c(Cl)cncc3Cl)cc2)C(=O)O)c1,IC50,Integrin alpha-4/beta-1 [1],0.27 nM
N#Cc1cccc(S(=O)(=O)N2C[C@H](N3CCCC(F)C3)C[C@H]2C(=O)N[C@@H](Cc2ccc(NC(=O)c3c(Cl)cncc3Cl)cc2)C(=O)O)c1 (stereo not given in full),IC50,Integrin alpha-4/beta-1 [1],0.21 nM
N#Cc1cccc(S(=O)(=O)N2C[C@H](N3CCCC3)C[C@H]2C(=O)N[C@@H](Cc2ccc(NC(=O)c3c(Cl)cncc3Cl)cc2)C(=O)O)c1,IC50,Integrin alpha-4/beta-1 [1],0.22 nM
CCOC(=O)[C@H](Cc1ccc(NC(=O)c2c(Cl)cncc2Cl)cc1)NC(=O)[C@@H]1C[C@@H](N2CCCC(F)(F)C2)CN1S(=O)(=O)c1cccc(C#N)c1,Activity,Rattus norvegicus [3],88%
same,Activity,Rattus norvegicus [2],60%
N#Cc1cccc(S(=O)(=O)N2C[C@H](N3CCC(F)(F)C3)C[C@H]2C(=O)N[C@@H](Cc2ccc(NC(=O)c3c(Cl)cncc3Cl)cc2)C(=O)O)c1,IC50,Integrin alpha-4/beta-1 [1],0.1 nM
N#Cc1cccc(S(=O)(=O)N2C[C@H](N3CCCC(F)(F)C3)C[C@H]2C(=O)N[C@@H](Cc2ccc(NC(=O)c3c(Cl)cncc3Cl)cc2)C(=O)O)c1,Activity,[4],40%
same,AUC,Rattus norvegicus [5],0.05 µM·h
same,CL/F,[6],> 100 mL/min/kg
same,Activity,Rattus norvegicus [7],65%
same,bioavailability,[8],< 5%
same,IC50,Integrin alpha-4/beta-1 [9],0.02 nM
same,Cmax,[10],27 nM
same,IC50,Integrin alpha-4/beta-1 [1],0.03 nM
same,Activity,[11],70%
same,Activity,Rattus norvegicus [12],22%
same,Activity,Integrin alpha-4/beta-1 [13],95%
same,IC50,Integrin alpha-4/beta-1 [14],0.07 nM
N#Cc1cccc(S(=O)(=O)N2C[C@H](N3CC(F)(F)C3)C[C@H]2C(=O)N[C@@H](Cc2ccc(NC(=O)c3c(Cl)cncc3Cl)cc2)C(=O)O)c1,IC50,Integrin alpha-4/beta-1 [1],0.9 nM
N#Cc1cccc(S(=O)(=O)N2C[C@H](N3CC[C@@H](F)C3)C[C@H]2C(=O)N[C@@H](Cc2ccc(NC(=O)c3c(Cl)cncc3Cl)cc2)C(=O)O)c1,IC50,Integrin alpha-4/beta-1 [1],0.12 nM
N#Cc1cccc(S(=O)(=O)N2C[C@H](N3CC[C@H](F)C3)C[C@H]2C(=O)N[C@@H](Cc2ccc(NC(=O)c3c(Cl)cncc3Cl)cc2)C(=O)O)c1,IC50,Integrin alpha-4/beta-1 [1],0.24 nM
N#Cc1cccc(S(=O)(=O)N2C[C@H](NC3CCC3)C[C@H]2C(=O)N[C@@H](Cc2ccc(NC(=O)c3c(Cl)cncc3Cl)cc2)C(=O)O)c1,IC50,Integrin alpha-4/beta-1 [1],0.15 nM
same,Activity,Integrin alpha-4/beta-1 [13],95%
N#Cc1cccc(S(=O)(=O)N2C[C@H](N3CCC(F)(F)CC3)C[C@H]2C(=O)N[C@@H](Cc2ccc(NC(=O)c3c(Cl)cncc3Cl)cc2)C(=O)O)c1,IC50,Integrin alpha-4/beta-1 [1],0.22 nM
N#Cc1cccc(S(=O)(=O)N2C[C@H](N3CCCCC3)C[C@H]2C(=O)N[C@@H](Cc2ccc(NC(=O)c3c(Cl)cncc3Cl)cc2)C(=O)O)c1,IC50,Integrin alpha-4/beta-1 [1],0.11 nM
N#Cc1cccc(S(=O)(=O)N2C[C@H](N3CCC3)C[C@H]2C(=O)N[C@@H](Cc2ccc(NC(=O)c3c(Cl)cncc3Cl)cc2)C(=O)O)c1,IC50,Integrin alpha-4/beta-1 [1],0.15 nM
N#Cc1cccc(S(=O)(=O)N2C[C@H](N(CC(F)(F)F)C3CCC3)C[C@H]2C(=O)N[C@@H](Cc2ccc(NC(=O)c3c(Cl)cncc3Cl)cc2)C(=O)O)c1,IC50,Integrin alpha-4/beta-1 [1],0.02 nM
same,IC50,Integrin alpha-4/beta-1 [14],3.1 nM
